Results taken from ChEMBL document CHEMBL4257586, “Polyheteroaryl Oxazole/Pyridine-Based Compounds Selected in Vitro as G-Quadruplex Ligands Inhibit Rock Kinase and Exhibit Antiproliferative Activity” (J Med Chem, 2018).
The source made the active and inactive calls. The calls are words filed in the database; no cut-off is given here.

Columns and labels:
[1] = target: T1, Rho-associated protein kinase 2 (Homo sapiens, UniProt O75116); assay: Inhibition of ROCK2 in human HeLa cells assessed as reduction in cofilin phosphorylation at Ser3 at 2 uM after 3 hrs by immunofluorescence assay; type: cell-based
How it was run: (§1)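 HeLa cells treated 3 h at 2 or 5 μM, with Y-27632 and untreated controls, then formaldehyde-fixed. Phospho-MYPT1 Thr853 or phospho-cofilin Ser3 immunostained with DNA. Confocal 0.5 μm slices plus z-projection, with acquisition settings fixed from the control.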

HeLa [2] = assay: Induction of cell cycle arrest in human HeLa cells at 1 uM after 48 hrs by propidium iodide-staining based flow cytometry; type: functional
How it was run: (§2)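 HeLa cells serum-starved 96 h for synchronization, then released and treated 48 h. Fixed in ice-cold 70% ethanol 1 h, stained with propidium iodide 50 μg/mL plus RNase A 0.2 mg/mL for 15 min at 37 °C, and analyzed by FACS.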

M21 [3] = assay: Antiproliferative activity against alpha5-integrin lacking human M21 cells after 72 hrs by MTS assay; type: functional, cell-based; settings: M21, 72 h
How it was run: (§3)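 Cells seeded at day 0 in 96-well plates, serial compound dilutions added at day 1; viable cells read 72 h after drug addition by MTS tetrazolium assay, in triplicate. IC50 taken as concentration halving cell growth. One first trial, then two additional experiments on selected compounds.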

A-375 [4] = assay: Induction of double stranded DNA breaks in human A375 cells assessed as gamma-H2Ax phosphorylation at 1 uM after 24 to 48 hrs by Hoechst 33342 staining-based laser confocal microscopy; type: functional, cell-based
U-87 MG = assay: Antiproliferative activity against human U87 cells after 72 hrs by MTS assay; type: functional, cell-based, U-87MG ATCC; how it was run: as §3
HeLa [5] = assay: Cytotoxicity against human HeLa cell spheroids assessed as effect on ATP content at 0.57 to 2 uM administered at day 3 post expansion and measured on day 6 by bioluminescence based assay; type: functional
How it was run: (§4)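 HeLa cells plated at 800/well in ultralow-adherence plates; one spheroid formed within 24 h at 37 °C, 5% CO2, grown in complete medium. Drug added at day 3, at four concentrations per compound. Largest section area measured daily by confocal imaging, five spheroids per condition. ATP-based CellTiter-Glo 3D luminescence read at day 6 after dosing.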

[6] = Drug uptake in human HeLa cell cytoplasm at 2 uM after 17 hrs imaged with 488 nm excitation by intrinsic fluorescence based assay; type: ADME, subcellular
How it was run: (§5)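 HeLa cells treated 17 h at 2 μM, or 3.3 μM for one analogue. Imaged by confocal microscopy with no added fluorophore, using 488 nm excitation, plus 405 nm excitation for the 3.3 μM treatment. Intrinsic compound fluorescence was compared with cell background near 510 nm.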

A-375 [7] = assay: Antiproliferative activity against human A375 cells after 72 hrs by MTS assay; type: functional, cell-based; settings: A-375, 72 h; how it was run: as §3
Quadruplex DNA = assay: Binding affinity to 6-FAM labeled human proto-oncogene sequence FMycT G-quadruplex DNA assessed as change in melting temperature at 1 uM in presence of K+ buffer (1 mM KCl, 99 mM LiCl, 10 mM Li cacodylate) by FRET assay; type: nucleic-acid assay
How it was run: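 FRET melting in duplicate. Dual-labelled oligo (6-FAM/TAMRA) at 0.2 μM with ligand at 1 μM, in 10 mM Li cacodylate pH 7.2. Buffer was 10 mM KCl + 90 mM LiCl for F21T and 1 mM KCl + 99 mM LiCl for FMycT. Sample annealed 90 °C 5 min, cooled to 4 °C overnight. Equilibrated 5 min at 25 °C, then ramped 0.5 °C/min to 95 °C. FAM read 492/516 nm, normalized; Tm taken at the fitted inflection point.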

A-431 = assay: Antiproliferative activity against human A431 cells after 72 hrs by MTS assay; type: functional, cell-based; settings: A-431, 72 h; how it was run: as §3
[8] = Drug uptake in human HeLa cell nucleus at 2 uM after 17 hrs imaged with 488 nm excitation by intrinsic fluorescence based assay; type: ADME, subcellular; how it was run: as §5
A549 [9] = assay: Antiproliferative activity against human A549 cells after 72 hrs by MTS assay; type: functional, cell-based; settings: A549, 72 h; how it was run: as §3
M21 [10] = assay: Antiproliferative activity against human M21 cells after 72 hrs by MTS assay; type: functional, cell-based; settings: M21, 72 h; how it was run: as §3
HeLa [11] = assay: Cytotoxicity against human HeLa cell spheroids assessed as cell growth inhibition at 570 nM administered at day 3 post expansion and […] by 3D-celltiter Glo assay; type: functional, cell-based; how it was run: as §4
[12] = Drug uptake in human HeLa cell cytoplasm at 3.3 uM after 17 hrs imaged with 488 nm excitation by intrinsic fluorescence based assay; type: ADME, subcellular; how it was run: as §5
HeLa [13] = assay: Cytotoxicity against human HeLa cell spheroids assessed as spheroid growth inhibition at 4 uM administered at day 3 post expansion and measured after […] by 3D-celltiter Glo assay relative to control; type: functional; how it was run: as §4
A-375 [14] = assay: Induction of double stranded DNA breaks in human A375 cells assessed as gamma-H2Ax phosphorylation at 2 uM after 24 to 48 hrs by Hoechst 33342 staining-based laser confocal microscopy; type: functional, cell-based
HeLa [15] = assay: Cytotoxicity against human HeLa cell spheroids assessed as effect on ATP content at 1 to 4 uM administered at day 3 post expansion and measured on day 6 by bioluminescence based assay; type: functional; how it was run: as §4
[16] = Drug uptake in human HeLa cell nucleus at 3.3 uM after 17 hrs imaged with 405 nm excitation by intrinsic fluorescence based assay; type: ADME, subcellular; how it was run: as §5
[17] = Drug uptake in human HeLa cell cytoplasm at 3.3 uM after 17 hrs imaged with 405 nm excitation by intrinsic fluorescence based assay; type: ADME, subcellular; how it was run: as §5
[18] = target: T1, Rho-associated protein kinase 2; assay: Inhibition of ROCK2 in human HeLa cells assessed as reduction in MYPT1 phosphorylation at Thr853 at 5 uM after 3 hrs by immunofluorescence assay; type: cell-based; how it was run: as §1
HeLa [19] = assay: Induction of cell cycle arrest in human HeLa cells at 2 uM after 48 hrs by propidium iodide-staining based flow cytometry; type: functional; how it was run: as §2
[20] = target: T1, Rho-associated protein kinase 2; assay: Inhibition of ROCK2 in human HeLa cells assessed as reduction in cofilin phosphorylation at Ser3 at 5 uM after 3 hrs by immunofluorescence assay; type: cell-based; how it was run: as §1
[21] = target: T1, Rho-associated protein kinase 2; assay: Inhibition of ROCK2 in human HeLa cells assessed as reduction in cofilin phosphorylation at Ser3 at 5 uM after 3 hrs by Western blot analysis; type: cell-based
How it was run: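 HeLa cells treated 3 h at 2 or 5 μM, then lysed in RIPA buffer with protease and phosphatase inhibitors. Western blot probed with anti-phospho-cofilin Ser3 and anti-actin (1/1000) on the same split membrane; luminescence detection.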

[22] = Drug uptake in human HeLa cell nucleus at 3.3 uM after 17 hrs imaged with 488 nm excitation by intrinsic fluorescence based assay; type: ADME, subcellular; how it was run: as §5
A549 [23] = assay: Cytotoxicity against human A549 cells assessed as presence of large vesicles at 2 uM after 24 to 48 hrs by Hoechst 33342 staining-based laser confocal microscopy; type: functional, cell-based
HeLa [24] = assay: Cytotoxicity against human HeLa cell spheroids assessed as cell growth inhibition at 300 nM administered at day 3 post expansion and measured […] by 3D-celltiter Glo assay; type: functional, cell-based; how it was run: as §4
HeLa [25] = assay: Cytotoxicity against human HeLa cell spheroids assessed as effect on ATP content at 0.3 to 2 uM […] by bioluminescence based assay; type: functional
[26] = target: T1, Rho-associated protein kinase 2; assay: Inhibition of ROCK2 (unknown origin) at 1 uM by ATP competition assay relative to control
How it was run: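 Single-point screen at 1 μM across a 50-kinase panel: recombinant enzymes, 33P-ATP radioactive filter-binding assay, duplicates, activity expressed relative to no-compound control.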

T1 sequence (O75116 whole entry, looked up): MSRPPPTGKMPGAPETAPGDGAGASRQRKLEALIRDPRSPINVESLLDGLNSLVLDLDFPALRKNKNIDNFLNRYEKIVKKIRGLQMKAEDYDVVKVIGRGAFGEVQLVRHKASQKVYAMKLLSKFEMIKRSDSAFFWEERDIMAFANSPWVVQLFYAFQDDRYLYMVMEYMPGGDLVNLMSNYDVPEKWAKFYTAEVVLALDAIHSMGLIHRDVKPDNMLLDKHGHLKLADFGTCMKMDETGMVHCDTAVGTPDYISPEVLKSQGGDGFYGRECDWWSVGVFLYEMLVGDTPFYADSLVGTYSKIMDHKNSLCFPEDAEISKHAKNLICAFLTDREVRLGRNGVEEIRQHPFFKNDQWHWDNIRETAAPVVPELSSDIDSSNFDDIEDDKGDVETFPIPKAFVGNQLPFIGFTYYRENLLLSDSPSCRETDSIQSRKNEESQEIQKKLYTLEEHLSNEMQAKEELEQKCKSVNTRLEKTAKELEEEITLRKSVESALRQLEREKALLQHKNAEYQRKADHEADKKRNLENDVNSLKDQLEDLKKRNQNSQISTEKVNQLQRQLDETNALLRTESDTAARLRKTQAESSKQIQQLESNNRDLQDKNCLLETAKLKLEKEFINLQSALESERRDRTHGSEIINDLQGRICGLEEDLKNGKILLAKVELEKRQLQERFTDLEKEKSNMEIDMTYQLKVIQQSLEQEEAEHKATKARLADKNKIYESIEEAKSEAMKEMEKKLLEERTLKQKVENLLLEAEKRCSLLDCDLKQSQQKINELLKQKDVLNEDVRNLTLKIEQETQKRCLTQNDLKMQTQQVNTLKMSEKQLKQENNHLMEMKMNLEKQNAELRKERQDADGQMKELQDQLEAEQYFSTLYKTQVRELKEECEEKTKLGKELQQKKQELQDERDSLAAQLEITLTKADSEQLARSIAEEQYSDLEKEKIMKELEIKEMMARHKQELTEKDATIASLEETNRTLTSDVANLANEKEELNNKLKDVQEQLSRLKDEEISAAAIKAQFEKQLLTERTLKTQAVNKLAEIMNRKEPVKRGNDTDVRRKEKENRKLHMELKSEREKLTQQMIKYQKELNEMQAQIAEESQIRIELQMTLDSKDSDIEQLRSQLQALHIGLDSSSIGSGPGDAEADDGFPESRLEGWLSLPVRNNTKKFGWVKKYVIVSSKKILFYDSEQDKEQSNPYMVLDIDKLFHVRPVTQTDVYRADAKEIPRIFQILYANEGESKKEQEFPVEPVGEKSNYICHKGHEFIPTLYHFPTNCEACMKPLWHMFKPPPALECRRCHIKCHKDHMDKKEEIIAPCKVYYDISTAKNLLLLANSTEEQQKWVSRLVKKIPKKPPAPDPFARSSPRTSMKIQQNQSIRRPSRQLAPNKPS

Structure (SMILES): c1cc(-c2cnco2)nc(-c2cnc(-c3cccc(-c4ncc(-c5cccc(-c6cnco6)n5)o4)n3)o2)c1
- inhibition [1]: Active
- Activity (HeLa [2]): inactive
- IC50 (M21 [3]): 7.24 µM
- Activity (A-375 [4]): inactive
- IC50 (U-87 MG): 440 nM
- Activity (HeLa [5]): Active
- Drug uptake [6]: Active
- IC50 (A-375 [7]): 440 nM
- ΔTm (Quadruplex DNA): 3.4 to 6.4 °C
- IC50 (A-431): 645 nM
- Drug uptake [8]: Active
- IC50 (A549 [9]): 2.71 µM
- IC50 (M21 [10]): 1560 nM
- growth inhibition (GI) (HeLa [11]): Active

Structure (SMILES): CN(C)CCOc1cc(-c2ncc(-c3cccc(-c4cnco4)n3)o2)nc(-c2ncc(-c3cccc(-c4cnco4)n3)o2)c1
- Drug uptake [12]: Active
- growth inhibition (GI) (HeLa [13]): 25%
- Activity (A-375 [14]): inactive
- ΔTm (Quadruplex DNA): 3.4 to 6.4 °C
- Activity (HeLa [15]): Active
- Drug uptake [16]: Active
- Drug uptake [17]: Active
- inhibition [18]: Active
- Activity (HeLa [19]): inactive
- inhibition [20]: Active
- inhibition [21]: Active
- Drug uptake [22]: Active
- Activity (A549 [23]): Active

Structure (SMILES): c1cc(-c2cnco2)nc(-c2cnc(-c3cccc(-c4cccc(-c5ncc(-c6cccc(-c7cnco7)n6)o5)n4)n3)o2)c1
- inhibition [1]: Active
- growth inhibition (GI) (HeLa [24]): Active
- Activity (HeLa [2]): inactive
- Activity (HeLa [25]): Active
- IC50 (M21 [3]): 3.57 µM
- Activity (A-375 [4]): inactive
- IC50 (U-87 MG): 246 nM
- Drug uptake [6]: Active
- inhibition [26]: 70%
- IC50 (A-375 [7]): 592 nM
- IC50 (A-431): 541 nM
- Drug uptake [8]: Active
- IC50 (A549 [9]): 3.95 µM
- IC50 (M21 [10]): 1580 nM
